Active and inactive are the calls of the source. The rule behind the calls is not given here.
Assays:
U-251 [1] = assay: Antiproliferative activity against human U-251 cells assessed as reduction in cell viability by measuring total mitochondrial respiration incubated for 72 hrs by MTT assay; type: functional, cell-based; details: U-251, 72 h
Summary of the method: (§1)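 Adherent tumour lines grown in HEPES-buffered RPMI-1640 with 10% heat-inactivated FCS, 2 mM L-glutamine, 0.01% sodium pyruvate, penicillin/streptomycin, 37 °C, 5% CO2. Seeding per well: MCF-7 7 × 10³, MDA-MB-231 4 × 10³, MDA-MB-361 6 × 10³, U251 2 × 10³. Cells seeded overnight, then exposed to a dose range for 72 h from 20 mM DMSO stocks diluted in medium. Washed, fixed, read by MTT or CV. IC50 given as mean ± SD of at least three independent experiments.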

MDA-MB-231 [2] = assay: Antiproliferative activity against human MDA-MB-231 cells assessed as reduction in cell viability at IC50 concentration incubated for 72 hrs in presence of 3-MA by crystal violet staining based assay; type: functional
MDA-MB-361 [3] = assay: Antiproliferative activity against human MDA-MB-361 cells assessed as reduction in cell viability by measuring total mitochondrial respiration incubated for 72 hrs by MTT assay; type: functional, cell-based; details: MDA-MB-361, 72 h; summary of the method: as §1
MDA-MB-361 [4] = assay: Antiproliferative activity against human MDA-MB-361 cells assessed as reduction in cell viability by measuring number of adherent cells incubated for 72 hrs by crystal violet staining based assay; type: functional; details: MDA-MB-361, 72 h; summary of the method: as §1
MDA-MB-231 [5] = assay: Induction of apoptosis in human MDA-MB-231 cells assessed as early apoptotic cells at IC50 concentration incubated for 72 hrs by Annexin V/propidium iodide staining based flow cytometry analysis (reference value: 0.72 %); type: functional
MDA-MB-231 [6] = assay: Induction of ROS production in human MDA-MB-231 cells assessed as oxidative burst incubated for 72 hrs by DHR staining based flow cytometry analysis; type: functional, cell-based
Summary of the method: (§2)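 MDA-MB-231 cells were treated for 72 h, then pre-stained with 1 µM dihydrorhodamine 123 for 20 min at 37 °C. After PBS washing and trypsinisation, ROS/RNS were read by flow cytometry.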

MDA-MB-231 [7] = assay: Antiproliferative activity against human MDA-MB-231 cells assessed as reduction in cell viability at IC50 concentration incubated for 72 hrs in presence of chloroquine by crystal violet staining based assay; type: functional
MDA-MB-231 [8] = assay: Antiproliferative activity against human MDA-MB-231 cells assessed as reduction in cell viability by measuring number of adherent cells incubated for 72 hrs by crystal violet staining based assay; type: functional; details: MDA-MB-231, 72 h; summary of the method: as §1
MDA-MB-231 [9] = assay: Induction of apoptosis in human MDA-MB-231 cells assessed as caspase activation incubated for 72 hrs by Apostat staining based flow cytometry analysis; type: functional, cell-based
MDA-MB-231 [10] = assay: Induction of autophagy in human MDA-MB-231 cells at IC50 concentration incubated for 72 hrs by acridine orange staining based flow cytometry analysis; type: functional, cell-based
[11] = Cytotoxicity against mouse Peritoneal exudate cell assessed as reduction in cell viability by measuring number of adherent cells incubated for 72 hrs by crystal violet staining based assay; type: toxicity
Summary of the method: (§3)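 Mouse peritoneal exudate cells were exposed to a dose range for 72 h, and viability was read by MTT (mitochondrial respiration) or CV (adherent cells). Compounds came from 20 mM DMSO stocks diluted in medium. IC50 given as mean ± SD.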

MDA-MB-231 [12] = assay: Induction of autophagy in human MDA-MB-231 cells assessed as increase in granularity of the cellular cytoplasm at IC50 concentration incubated for 72 hrs by flow cytometric analysis
MDA-MB-231 [13] = assay: Induction of apoptosis in human MDA-MB-231 cells assessed as chromatin condensation incubated for 72 hrs by propidium iodide staining based fluorescence microscopy analysis; type: functional, cell-based
MCF7 [14] = assay: Antiproliferative activity against human MCF7 cells assessed as reduction in cell viability by measuring total mitochondrial respiration incubated for 72 hrs by MTT assay; type: functional, cell-based; details: MCF7, 72 h; summary of the method: as §1
MDA-MB-231 [15] = assay: Induction of apoptosis in human MDA-MB-231 cells assessed as necrotic cells at IC50 concentration incubated for 72 hrs by Annexin V/propidium iodide staining based flow cytometry analysis (reference value: 1.11 %); type: functional
U-251 [16] = assay: Antiproliferative activity against human U-251 cells assessed as reduction in cell viability by measuring number of adherent cells incubated for 72 hrs by crystal violet staining based assay; type: functional; details: U-251, 72 h; summary of the method: as §1
MDA-MB-231 [17] = assay: Induction of apoptosis in human MDA-MB-231 cells assessed as abnormal cell shape incubated for 72 hrs by propidium iodide staining based fluorescence microscopy analysis; type: functional
[18] = Cytotoxicity against mouse Peritoneal exudate cell assessed as reduction in cell viability by measuring total mitochondrial respiration incubated for 72 hrs by MTT assay; type: toxicity, cell-based; details: peritoneal exudate cells; summary of the method: as §3
MCF7 [19] = assay: Antiproliferative activity against human MCF7 cells assessed as reduction in cell viability by measuring number of adherent cells incubated for 72 hrs by crystal violet staining based assay; type: functional; details: MCF7, 72 h; summary of the method: as §1
MDA-MB-231 [20] = assay: Induction of apoptosis in human MDA-MB-231 cells assessed as late apoptotic cells at IC50 concentration incubated for 72 hrs by Annexin V/propidium iodide staining based flow cytometry analysis (reference value: 3.19 %); type: functional
MDA-MB-231 [21] = assay: Antiproliferative activity against human MDA-MB-231 cells assessed as reduction in cell viability by measuring total mitochondrial respiration incubated for 72 hrs by MTT assay; type: functional, cell-based; details: MDA-MB-231, 72 h; summary of the method: as §1
MDA-MB-231 [22] = assay: Induction of RNS production in human MDA-MB-231 cells assessed as oxidative burst incubated for 72 hrs by DHR staining based flow cytometry analysis; type: functional, cell-based; summary of the method: as §2
MDA-MB-231 [23] = assay: Induction of apoptosis in human MDA-MB-231 cells assessed as increase in cell nuclei incubated for 72 hrs by propidium iodide staining based fluorescence microscopy analysis; type: functional
MDA-MB-231 [24] = assay: Induction of apoptosis in human MDA-MB-231 cells assessed as viable cells at IC50 concentration incubated for 72 hrs by Annexin V/propidium iodide staining based flow cytometry analysis (reference value: 95.0 %); type: functional
MDA-MB-231 [25] = assay: Induction of apoptosis in human MDA-MB-231 cells assessed as abnormal cell size incubated for 72 hrs by propidium iodide staining based fluorescence microscopy analysis; type: functional
[26] = (§4) Selectivity index, ratio of IC50 for cytotoxicity against mouse Peritoneal exudate cell assessed as reduction in cell viability by measuring number of adherent cells to IC50 for antiproliferative activity against human MDA-MB-231 cells assessed as reduction in cell viability by measuring number of adherent cells; type: toxicity, cell-based; details: mouse peritoneal exudate cells versus human MDA-MB-231 cells, read-out: Ratio IC50
Summary of the method: (§5)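 Selectivity index is the IC50 in normal mouse peritoneal exudate cells divided by the IC50 in MDA-MB-231. Both IC50s come from 72 h dose-range treatment, read by the same assay: CV (adherent cells) or MTT (mitochondrial respiration).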

[27] = as §4, with “total mitochondrial respiration” for “number of adherent cells”; type: toxicity, cell-based; details: mouse peritoneal exudate cells versus human MDA-MB-231 cells, read-out: Ratio IC50; summary of the method: as §5

IC50 (U-251 [1]) [µM] | IC50 (MDA-MB-361 [3]) [µM] | IC50 (MDA-MB-361 [4]) [µM] | IC50 (MDA-MB-231 [8]) [µM] | IC50 (MCF7 [14]) [µM] | IC50 (U-251 [16]) [µM] | IC50 (MCF7 [19]) [µM] | Compound | Activity (MDA-MB-231 [2]) | Activity (MDA-MB-231 [5]) [%] | Activity (MDA-MB-231 [6]) | Activity (MDA-MB-231 [7]) | Activity (MDA-MB-231 [9]) | Activity (MDA-MB-231 [10]) | IC50 at 72 h [11] [µM] | Activity (MDA-MB-231 [12]) | Activity (MDA-MB-231 [13]) | Activity (MDA-MB-231 [15]) [%] | Activity (MDA-MB-231 [17]) | IC50 at 72 h [18] [µM] | Activity (MDA-MB-231 [20]) [%] | other results
19.2 | 22.2 | 38.9 | 22 | 16.8 | 23.4 | 21.4 | O=C(c1ccc(OCCN2CCCCC2)cc1)c1c(-c2ccc(O)cc2)sc2cc(O)ccc12 [RALOXIFENE] | Active | 20.6 | Active | Active | Active | Active | 20.4 | Active | Active | 0.93 | Active | 18.3 | 11.5 | IC50 (MDA-MB-231 [21]): 19.1 µM; Activity (MDA-MB-231 [22]): Active; Activity (MDA-MB-231 [23]): Active; Activity (MDA-MB-231 [24]): 67%; Activity (MDA-MB-231 [25]): Active
2.2 | 6.3 | > 100 | 1.5 | 2.15 | 2.6 | 2.4 | COc1ccc(-c2sc3cc(OC)ccc3c2C(=O)c2ccc(OCc3ccnc(-c4ccccn4)c3)cc2)cc1 | Active | 29.3 | Active | Active | Active | Active | 18.9 | Active | Active | 1.01 | Active | 15.4 | 23.3 | selectivity ratio [26]: 12.6; selectivity ratio [27]: 9.5; IC50 (MDA-MB-231 [21]): 1.6 µM; Activity (MDA-MB-231 [22]): Active; Activity (MDA-MB-231 [23]): Active; Activity (MDA-MB-231 [24]): 46.4%; Activity (MDA-MB-231 [25]): Active

Source: ChEMBL document CHEMBL5532753, “Bipyraloxifene - a modified raloxifene vector against triple-negative breast cancer” (RSC Med Chem, 2024)
